An excerpt weighted towards active compounds, which were near 2.2% of everything screened.
Wee1 stabilizer = inhibitors of human Wee1 degradation; P30291; HeLa Luc-Wee1K328M stability, luciferase luminescence; 100% = proteasome inhibitor MG132 effect; reporter increase, % at 5 µM; 220,000 tested, 1.2% active;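 active means activation above the mean of all tested compounds plus 3 SD, set per screening run, cut at about 8.8% in these data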;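 further: cells exposed to compound for 20 h before luminescence read; 0% = DMSO alone and 100% = MG132 at 30 µM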
RBBP9 inhibitor = blocks human serine hydrolase RBBP9; recombinant RBBP9, FP-Rh probe fluorescence polarization; inhibition, % at 7.94 µM; 220,000 tested, 0.2% active; AID 1515;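 active means inhibition above the campaign mean of all tested compounds plus 3 SD, cut at about 14% in these data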;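 further: plate controls were DMSO wells with RBBP9 for no effect and wells lacking RBBP9 protein for full effect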
Target sequence (O75884 whole entry, looked up): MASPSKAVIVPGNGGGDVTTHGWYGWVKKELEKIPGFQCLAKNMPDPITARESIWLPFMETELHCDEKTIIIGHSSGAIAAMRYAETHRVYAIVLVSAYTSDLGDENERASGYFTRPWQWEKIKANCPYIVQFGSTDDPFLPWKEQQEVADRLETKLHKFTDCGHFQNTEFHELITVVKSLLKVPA
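Test system: recombinant human RBBP9. Quantity: 2.5 µM RBBP9 dispensing solution, before mixing. Detection: FP readout at 525/598 nm. Reagent: Serine-hydrolase probe FP-Rh, 375 nM pre-mixing. Measure: % inhibition. Control set: DMSO-treated enzyme wells and wells lacking RBBP9. Buffer or medium: Tris-NaCl-Pluronic buffer, pH 8.0. Times: preincubation 30 min plus labeling 45 min at 25 °C.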
MDM2 E3 inh = Mdm2 E3 ligase (human) inhibition | Q00987 | cell-based MDM2 ubiquitination luciferase reporter, 2 h; 0 = plate control, 100 = twice control, blank-subtracted | signal enhancement, % at 5 µM | 210,000 tested, 0.11% active;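 active means signal enhancement of 30% or more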;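 further: luminescence tracks abundance of the self-degrading MDM2-luciferase fusion protein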
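Assay system: stable mammalian line carrying autodegrading MDM2–luciferase fusion reporter; Input: 2000 cells in each well; Compound dosing: single-point 5 µM; Schedule: 2 h compound exposure at 37 °C; Signal: SteadyLite luciferase luminescence after 15 min room-temperature reagent incubation; Evaluation: % luminescence enhancement versus blank-corrected plate control mean; Benchmarks: plate controls and plate blanks.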
Insulin prom up = MIN6 insulin promoter up-regulation. 190,000 tested, 0.3% active. z-score at 5 µM. AID 1625. MIN6 insulin promoter-GFP reporter, high-content imaging; hits give high values;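 active means z-score above 3 at 5 µM with at least 500 cells counted in the well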
Hsp70 activator = transcriptional activators of Hsp70; HeLa Hsp70 promoter luciferase reporter, luminescence; scaled: vehicle 0, proteasome-inhibitor control 100%; AID 1203; activation, % at 10 µM; 200,000 tested, 0.04% active;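 active means activation above the mean across all tested compounds plus 3 SD, cutoff set per campaign, cut at about 5.5% in these data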;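 further: 100% = MG132 at 30 µM as the positive control and 0% = DMSO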
Insulin prom inh = TRM-6 insulin promoter activity inhibition; TRM-6 cells, insulin promoter-eGFP reporter, imaging; reporter expression induced with tamoxifen; inhibition, % at 2 µM; 130,000 tested, 0.9% active; AID 1273;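 active means inhibition above the mean plus 3 SD, with well images judged a real hit on visual review, cut at about 60% in these data, passing the limit was not always enough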
Wee1 degr conf = confirmation of human Wee1 degradation inhibitors; shares compounds with Wee1 stabilizer; HeLa Luc-Wee1K328M degradation, luminescence; vehicle 0%, proteasome-blocked wells 100%; activation, % at 5 µM; 1,100 tested, 4% active; AID 1410; in the data active means activation above about 8.9%
* = called active by the depositor.

Cc1noc(C)c1-c1nnc(-c2ccc(C(F)(F)F)cc2)o1 was read as Wee1 stabilizer 2.3, RBBP9 inhibitor -9.4, MDM2 E3 inh 0.7 and Insulin prom up -0.07.
For Cc1ccc2nc(SCC(=O)NCC3CCCO3)c(C#N)cc2c1 (stereo not given) the results were Wee1 stabilizer 11.5*, RBBP9 inhibitor -7.0, MDM2 E3 inh -9.2, Insulin prom up 0.04, Hsp70 activator -0.2 and Wee1 degr conf 2.6.
Cc1ccc(C)c(S(=O)(=O)N2CCN(CC(=O)Nc3sccc3C#N)CC2)c1 was read as Wee1 stabilizer 14.2*, RBBP9 inhibitor -0.8, MDM2 E3 inh -5.2, Insulin prom up 0.26, Hsp70 activator -0.2, Insulin prom inh 18.2 and Wee1 degr conf 1.7.
For O=C(N/N=C/c1cc(Br)c(O)c(Br)c1)c1cccc(C(F)(F)F)c1 the results were Wee1 stabilizer 12.2*, RBBP9 inhibitor -0.9, MDM2 E3 inh -2.1, Insulin prom up -0.03, Hsp70 activator -0.3, Insulin prom inh 13.8 and Wee1 degr conf 1.6.
Screening CC1=C(C(=O)NC(C)c2ccccc2)C2(CCC(C)CC2)OC1=O (stereo not given) returned Wee1 stabilizer -1.0 and RBBP9 inhibitor -7.6.
For O=C(NNC(=O)C12CC3CC(CC(C3)C1)C2)[C@@H]1C[C@H]1c1ccccc1 the results were Wee1 stabilizer 19.8*, RBBP9 inhibitor -7.9, MDM2 E3 inh -10.5, Insulin prom up -0.07, Hsp70 activator -0.3, Insulin prom inh -7.1 and Wee1 degr conf 0.9.
For CCc1nnc(NC(=O)CCc2c[nH]c3ccccc23)s1 the results were Wee1 stabilizer 14.9*, RBBP9 inhibitor -2.4, MDM2 E3 inh -1.9, Insulin prom up 0.07, Hsp70 activator -0.1 and Wee1 degr conf 2.3.
Cc1ccc2c(CC(=O)N3CCc4ccccc43)coc2c1 was read as Wee1 stabilizer 18.0*, RBBP9 inhibitor -5.3, MDM2 E3 inh -26.8, Insulin prom up -0.26, Hsp70 activator -0.3 and Wee1 degr conf 2.4.
For O=C(NC(=S)N(CCO)Cc1ccccc1)c1cc(Br)ccc1Cl the results were Wee1 stabilizer 11.2*, RBBP9 inhibitor 3.5, MDM2 E3 inh -17.2, Insulin prom up 0.25, Hsp70 activator -0.3, Insulin prom inh 11.1 and Wee1 degr conf -1.0.
O=C(O)/C=C/c1ccc2ccccc2n1 was read as Wee1 stabilizer -1.5, RBBP9 inhibitor 3.6, MDM2 E3 inh 10.0, Insulin prom up 1.28, Hsp70 activator 0.3 and Insulin prom inh 12.5.
`CC(C)(C)C(=O)NC(=S)NCCc1ccccc1` gave Wee1 stabilizer -3.4, RBBP9 inhibitor -6.4, MDM2 E3 inh -1.6, Insulin prom up 0.2 and Hsp70 activator 0.3.
Screening COc1cc(NC(=O)CN(C)Cc2ccc(OC(F)F)cc2)c(C)cc1[N+](=O)[O-] returned Wee1 stabilizer 3.3, RBBP9 inhibitor -3.0, MDM2 E3 inh -14.9, Insulin prom up -4.52 and Hsp70 activator -0.4.
Screening Cc1nn(-c2ccccc2)nc1CNC(=O)C1CC1 returned Wee1 stabilizer 1.4, RBBP9 inhibitor 6.6 and MDM2 E3 inh -6.2.
FC(F)(F)Oc1ccc(NC(=S)Nc2ccccc2N2CCOCC2)cc1 was read as Wee1 stabilizer 1.6, RBBP9 inhibitor 0.1, MDM2 E3 inh -13.6 and Insulin prom up 0.41.
Cc1cccn2c(=O)c(/C=N/O)c(NCc3ccccc3)nc12 was read as Wee1 stabilizer 6.2, RBBP9 inhibitor -6.7, MDM2 E3 inh -0.9 and Insulin prom up -1.43.
For CNCC(O)Cn1c(C(F)(F)F)nc2ccccc21 (stereo not given) the results were Wee1 stabilizer 2.5, RBBP9 inhibitor -0.4, MDM2 E3 inh -4.0, Insulin prom up 0.23, Hsp70 activator 0.1 and Insulin prom inh 55.6.

Screens (PubChem)
